Experimental data as given in ChEMBL document CHEMBL3734708, “Synthesis, cytotoxicity and antiviral evaluation of new series of imidazo[4,5-g]quinoline and pyrido[2,3-g]quinoxalinone derivatives” (Eur J Med Chem, 2015).

Tests used:
[1] = test system: Human poliovirus 1 strain Sabin; test: Antiviral activity against Human poliovirus 1 strain Sabin 1 virus infected in african green monkey Vero-76 cells after 2 days by plaque reduction assay; assay type: functional, organism-based; settings: Enterovirus C, 1, Vero 76, 48 h
[2] = test system: Coxsackievirus B5; test: Antiviral activity against CVB-5 virus Faulkner ATCC VR-185 infected in african green monkey Vero-76 cells after 3 days by plaque reduction assay; assay type: functional, organism-based; settings: Enterovirus B, Faulkner ATCC VR-185, Vero 76, 72 h
[3] = Cytotoxicity against MDBK cells assessed as reduction in cell viability after 72 hrs by MTT assay; assay type: cell-based, Bos taurus; settings: cattle
Outline: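 MDBK cells seeded at 6 × 10^5 cells/mL in MEM-E with L-glutamine, 1 mM sodium pyruvate, kanamycin and 10% horse serum. Mock-infected cultures held with serial compound dilutions at 37 °C, 5% CO2. MTT viability read after 72 h. 50% cytotoxic concentration from linear regression as % of untreated controls. Three independent determinations.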

[4] = Cytotoxicity against BHK21 cells assessed as reduction in cell viability after 72 hrs by MTT assay; assay type: cell-based, Mesocricetus auratus, BHK-21; settings: hamster
Outline: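 BHK cells seeded at 1 × 10^6 cells/mL in MEM-E with L-glutamine, 1 mM sodium pyruvate, kanamycin and 10% FBS. Mock-infected cells exposed to serial dilutions of compound at 37 °C, 5% CO2, run in parallel with the antiviral assays. Viability by MTT at 72 h. CC50 by linear regression vs untreated controls. Mean of three independent determinations.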

[5] = test system: Human alphaherpesvirus 1; test: Antiviral activity against HSV-1 KOS ATCC VR- 1493 infected in african green monkey Vero-76 cells after 3 days by plaque reduction assay; assay type: functional, organism-based; settings: Human alphaherpesvirus 1, KOS ATCC VR1493, Vero 76, 72 h
[6] = test system: Yellow fever virus; test: Antiviral activity against YFV 17-D vaccine (Stamaril Pasteur J07B01) infected in BHK21 cells assessed as protection against virus-induced cytopathic effect after 3 or 4 days by MTT assay; assay type: functional, organism-based; settings: BHK-21
Outline: (§1)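 BHK-21 (YFV, Reo-1) or MDBK (BVDV) cells seeded at 5 × 10^4 or 3 × 10^4 cells/well and grown overnight to confluence. Monolayers infected at m.o.i. 0.01 in maintenance medium (MEM-Earle, 0.5% inactivated FBS). Serial compound dilutions added 2 h after infection; 37 °C for 3-4 days. Viability read by MTT. EC50 by linear regression versus untreated controls; mean of three determinations.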

[7] = Cytotoxicity against human MT4 cells assessed as reduction in cell proliferation after 96 hrs by MTT assay; assay type: cell-based
Outline: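 MT-4 cells in exponential growth seeded at 1 × 10^5 cells/mL in RPMI-1640 with 10% FBS and penicillin/streptomycin. Cultured with serial compound dilutions at 37 °C, 5% CO2. MTT viability after 96 h. CC50 by linear regression against untreated controls. Mean of three independent determinations.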

[8] = test system: Mammalian orthoreovirus 1; test: Antiviral activity against Reovirus 1 ATCC VR- 214 infected in BHK21 cells assessed as protection against virus-induced cytopathic effect after 3 or 4 days by MTT assay; assay type: functional, cell-based; settings: Mammalian orthoreovirus 1, ATCC VR- 214, BHK-21; outline: as §1
[9] = test system: Human immunodeficiency virus 1; test: Antiviral activity against HIV-1 3B infected in human MT4 cells assessed as protection against virus-induced cytopathic effect after 4 days by MTT assay; assay type: functional, organism-based; settings: Human immunodeficiency virus 1, 3B, MT4, 96 h
Outline: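 MT-4 cells (1 × 10^4/well in RPMI) with or without serial compound dilutions, infected with HIV-1 at 100 CCID50 (m.o.i. 0.01). After 4 days at 37 °C, protection from cytopathogenicity read by MTT. EC50 by linear regression versus untreated controls; mean of three independent determinations.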

[10] = test system: Vesicular stomatitis virus; test: Antiviral activity against VSV Indiana ATCC VR-158 infected in african green monkey Vero-76 cells after 2 days by plaque reduction assay; assay type: functional, organism-based; settings: Indiana ATCC VR-158, Vero 76, 48 h
[11] = Cytotoxicity against african green monkey Vero 76 cells assessed as reduction in cell viability after 48 to 96 hrs by MTT assay; assay type: cell-based; settings: chlorocebus sabaeus
Outline: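 Vero-76 cells plated at 4 × 10^5 cells/mL in D-MEM with L-glutamine, kanamycin and 10% FBS. Incubated with serial dilutions of test compounds at 37 °C, 5% CO2 for 48-96 h. Viability by MTT. CC50 by linear regression relative to untreated cells. Mean of three independent runs.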

[12] = test system: Bovine viral diarrhea virus 1; test: Antiviral activity against BVDV NADL ATCC VR-534 infected in MDBK cells assessed as protection against virus-induced cytopathic effect after 3 or 4 days by MTT assay; assay type: functional, organism-based; settings: Bovine viral diarrhea virus isolates and strains, NADL ATCC VR-534, MDBK; outline: as §1
[13] = test system: Respiratory syncytial virus; test: Antiviral activity against RSVA2 ATCC VR-1540 infected in african green monkey Vero-76 cells after 5 days by plaque reduction assay; assay type: functional, organism-based; settings: human respiratory syncytial virus, A2 ATCC VR-1540, Vero 76, 120 h
[14] = test system: Vaccinia virus; test: Antiviral activity against VV Elstree ATCC VR-1549 infected in african green monkey Vero-76 cells after 3 days by plaque reduction assay; assay type: functional, organism-based; settings: Orthopoxvirus vaccinia, Elstree ATCC VR-1549, Vero 76, 72 h

SMILES	EC50 [1]	EC50 [2]	CC50 at 72 h [3]	CC50 at 72 h [4]	EC50 [5]	EC50 [6]	CC50 at 96 h [7]	EC50 [8]	EC50 [9]	EC50 [10]	CC50 [11]	EC50 [12]	EC50 [13]	EC50 [14]
Cn1c(=O)c(-c2ccccc2)nc2c(Cl)c3ncccc3cc21	38 µM	17 µM	> 100 µM	> 100 µM	> 100 µM	> 100 µM	> 100 µM	> 100 µM	> 100 µM	> 100 µM	> 100 µM	16 µM	> 100 µM	> 100 µM
N#CCn1c(=O)c(-c2ccccc2)nc2c(Cl)c3ncccc3cc21	> 90 µM	> 90 µM	> 100 µM	> 100 µM	> 90 µM	> 100 µM	> 100 µM	> 100 µM	> 100 µM	> 90 µM	90 µM	> 100 µM	> 90 µM	> 90 µM
c1csc(-c2nc3cc4cccnc4cc3n2C2CCCCC2)c1	> 15 µM	> 15 µM	> 100 µM	45 µM	> 15 µM	> 45 µM	18 µM	> 45 µM	> 18 µM	> 15 µM	15 µM	65 µM	> 15 µM	> 15 µM
CCn1c(=O)c(-c2ccccc2)nc2c(Cl)c3ncccc3cc21	> 60 µM	> 60 µM	> 100 µM	> 100 µM	> 60 µM	> 100 µM	> 100 µM	> 100 µM	> 100 µM	> 60 µM	60 µM	> 100 µM	> 60 µM	> 60 µM
c1ccc(-c2nc3cc4cccnc4cc3n2C2CCCCC2)cc1	> 35 µM	> 35 µM	> 100 µM	> 100 µM	> 35 µM	> 100 µM	50 µM	67 µM	> 50 µM	> 35 µM	35 µM	29 µM	> 35 µM	> 35 µM
c1ccc(Cc2nc3cc4cccnc4cc3n2CC2CCCCC2)cc1	> 25 µM	> 25 µM	> 100 µM	71 µM	> 25 µM	> 71 µM	10 µM	> 71 µM	> 10 µM	> 25 µM	25 µM	10 µM	> 25 µM	> 25 µM
O=c1c(Cc2ccccc2)nc2cc3cccnc3c(Cl)c2n1C1CCCCC1	> 20 µM	> 20 µM	> 100 µM	20 µM	> 20 µM	> 20 µM	34 µM	> 20 µM	> 34 µM	> 20 µM	20 µM	5 µM	> 20 µM	> 20 µM
CCCn1c(=O)c(-c2ccccc2)nc2cc3cccnc3c(Cl)c21	> 50 µM	7 µM	40 µM	> 100 µM	> 50 µM	> 100 µM	40 µM	> 100 µM	> 40 µM	> 50 µM	50 µM	33 µM	> 50 µM	> 50 µM
O=c1c(-c2ccccc2)nc2cc3cccnc3c(Cl)c2n1CC1CCCCC1	> 20 µM	> 20 µM	50 µM	15 µM	> 20 µM	> 15 µM	23 µM	> 15 µM	> 23 µM	> 20 µM	20 µM	4 µM	> 20 µM	> 20 µM
O=c1c(-c2ccccc2)nc2cc3cccnc3c(Cl)c2n1C1CCCCC1	> 70 µM	> 70 µM	> 100 µM	> 100 µM	> 70 µM	> 100 µM	48 µM	> 100 µM	> 48 µM	> 70 µM	70 µM	4 µM	> 70 µM	> 70 µM
O=c1c(-c2cccs2)nc2cc3cccnc3c(Cl)c2n1C1CCCCC1	> 100 µM	> 100 µM	> 100 µM	> 100 µM	> 100 µM	> 100 µM	> 100 µM	> 100 µM	> 100 µM	> 100 µM	> 100 µM	15 µM	> 100 µM	> 100 µM
